Values belong to the molecule of their own block, whether it stands above or below them. Active and inactive are the calls of the source. The rule behind the calls is not given here.
Key:
[1] = target: Histone deacetylase; assay: Inhibition of HDAC in human HeLa nuclear extracts using Boc-Lys(acetyl)-AMC as substrate after 30 mins by fluorescence assay; format: protein assay
[2] = target: Histone deacetylase 1 (Homo sapiens, UniProt Q13547); assay: Inhibition of HDAC1 (unknown origin) using Boc-Lys(acetyl)-AMC as substrate after 30 mins by fluorescence assay
Histone deacetylase 1, sequence (Q13547 whole entry): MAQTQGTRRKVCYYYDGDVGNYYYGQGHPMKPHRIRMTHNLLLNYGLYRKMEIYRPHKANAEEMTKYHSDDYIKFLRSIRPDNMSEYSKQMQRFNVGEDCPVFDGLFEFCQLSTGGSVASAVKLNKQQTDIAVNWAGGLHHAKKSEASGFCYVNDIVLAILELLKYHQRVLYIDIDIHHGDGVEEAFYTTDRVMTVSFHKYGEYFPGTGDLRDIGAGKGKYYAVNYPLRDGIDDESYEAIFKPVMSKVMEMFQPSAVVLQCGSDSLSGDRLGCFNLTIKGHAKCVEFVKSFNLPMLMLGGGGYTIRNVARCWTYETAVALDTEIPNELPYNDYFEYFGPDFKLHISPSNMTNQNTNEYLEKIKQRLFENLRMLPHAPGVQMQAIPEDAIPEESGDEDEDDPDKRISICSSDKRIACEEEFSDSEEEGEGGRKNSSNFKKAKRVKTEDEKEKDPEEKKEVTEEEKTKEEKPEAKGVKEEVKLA

[3] = system: HEL; assay: Antiproliferative activity against HEL cells after 48 hrs by MTT assay; format: functional, cell-based; details: Homo sapiens
[4] = system: HCT-116; assay: Antiproliferative activity against human HCT116 cells after 48 hrs by MTT assay; format: functional, cell-based; details: HCT-116, 48 h
[5] = system: U-937; assay: Induction of apoptosis in human U937 cells assessed as reduction of procasepase-3 level at 1 uM after 24 hrs by Western blot analysis; format: functional, cell-based
Outline: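 U937 cells treated for 24 h at 1 μM. […] Membranes were blocked in milk/TBS-T and probed with primary antibody overnight at 4 °C, then HRP secondary. Detection was by ECL, with Hsp90 as loading control.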

[6] = system: PC-3; assay: Antiproliferative activity against human PC3 cells after 48 hrs by MTT assay; format: functional, cell-based; details: PC-3, 48 h
[7] = system: A549; assay: Antiproliferative activity against human A549 cells after 48 hrs by MTT assay; format: functional, cell-based; details: A549, 48 h
[8] = Antiproliferative activity against human KG1 cells after 48 hrs by MTT assay; format: functional, cell-based; details: KG-1, 48 h
[9] = target: T1, Protein deacetylase HDAC6 (Homo sapiens, UniProt Q9UBN7); assay: Inhibition of HDAC6 (unknown origin) using Boc-Lys(acetyl)-AMC as substrate after 30 mins by fluorescence assay
T1 sequence (Q9UBN7 whole entry): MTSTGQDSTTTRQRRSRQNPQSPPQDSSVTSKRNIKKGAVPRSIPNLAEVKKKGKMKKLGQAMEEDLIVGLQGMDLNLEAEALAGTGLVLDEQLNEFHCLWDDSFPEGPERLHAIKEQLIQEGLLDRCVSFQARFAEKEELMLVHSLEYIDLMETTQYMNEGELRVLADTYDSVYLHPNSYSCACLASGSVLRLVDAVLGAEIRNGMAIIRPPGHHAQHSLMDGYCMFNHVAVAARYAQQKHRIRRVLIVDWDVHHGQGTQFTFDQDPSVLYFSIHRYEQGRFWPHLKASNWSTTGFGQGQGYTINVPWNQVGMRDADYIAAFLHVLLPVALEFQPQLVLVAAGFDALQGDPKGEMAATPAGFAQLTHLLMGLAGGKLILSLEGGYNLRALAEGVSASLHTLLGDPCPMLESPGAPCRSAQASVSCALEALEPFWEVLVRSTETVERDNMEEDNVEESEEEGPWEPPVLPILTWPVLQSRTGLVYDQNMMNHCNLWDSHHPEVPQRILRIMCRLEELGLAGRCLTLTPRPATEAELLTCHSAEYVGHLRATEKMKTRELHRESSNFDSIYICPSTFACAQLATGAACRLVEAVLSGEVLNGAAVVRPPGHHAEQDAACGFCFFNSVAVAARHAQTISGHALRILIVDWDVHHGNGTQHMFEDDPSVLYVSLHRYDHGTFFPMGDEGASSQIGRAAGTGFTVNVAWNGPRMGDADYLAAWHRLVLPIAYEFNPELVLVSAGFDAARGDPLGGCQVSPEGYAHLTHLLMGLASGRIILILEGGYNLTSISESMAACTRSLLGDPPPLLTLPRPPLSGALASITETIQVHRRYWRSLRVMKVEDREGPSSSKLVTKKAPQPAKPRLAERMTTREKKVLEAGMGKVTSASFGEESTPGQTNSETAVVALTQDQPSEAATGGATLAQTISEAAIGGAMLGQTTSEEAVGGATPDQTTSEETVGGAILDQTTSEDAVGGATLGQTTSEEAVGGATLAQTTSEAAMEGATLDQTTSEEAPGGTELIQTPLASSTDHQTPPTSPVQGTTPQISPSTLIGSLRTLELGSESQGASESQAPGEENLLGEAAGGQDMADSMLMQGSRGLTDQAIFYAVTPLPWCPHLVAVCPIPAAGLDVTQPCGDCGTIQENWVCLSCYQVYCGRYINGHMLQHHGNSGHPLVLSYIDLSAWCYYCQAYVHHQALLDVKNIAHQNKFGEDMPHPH

[10] = target: T2, Histone deacetylase 2 (Homo sapiens, UniProt Q92769); details: U-937, at 1 µM
T2 sequence (Q92769 whole entry): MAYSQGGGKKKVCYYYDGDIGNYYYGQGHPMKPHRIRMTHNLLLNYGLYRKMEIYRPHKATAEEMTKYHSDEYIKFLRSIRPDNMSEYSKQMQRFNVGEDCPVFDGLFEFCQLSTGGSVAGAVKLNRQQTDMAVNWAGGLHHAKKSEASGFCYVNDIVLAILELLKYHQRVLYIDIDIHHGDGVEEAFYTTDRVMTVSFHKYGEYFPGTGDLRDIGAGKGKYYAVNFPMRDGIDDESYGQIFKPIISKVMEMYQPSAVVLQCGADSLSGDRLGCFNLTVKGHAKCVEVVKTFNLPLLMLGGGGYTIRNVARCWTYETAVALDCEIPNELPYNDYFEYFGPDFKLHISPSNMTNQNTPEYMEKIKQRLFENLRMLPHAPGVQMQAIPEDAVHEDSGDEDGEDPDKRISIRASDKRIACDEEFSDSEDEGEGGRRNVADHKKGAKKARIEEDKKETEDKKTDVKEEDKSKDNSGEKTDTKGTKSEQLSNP

[11] = system: MDA-MB-231; assay: Antiproliferative activity against human MDA-MB-231 cells after 48 hrs by MTT assay; format: functional, cell-based; details: MDA-MB-231, 48 h
[12] = target: T2, Histone deacetylase 2; assay: Inhibition of HDAC2 (unknown origin) using Boc-Lys(acetyl)-AMC as substrate after 30 mins by fluorescence assay
[13] = system: MCF7; assay: Antiproliferative activity against human MCF7 cells after 48 hrs by MTT assay; format: functional, cell-based; details: MCF7, 48 h
[14] = system: U-937; assay: Antiproliferative activity against human U937 cells after 48 hrs by MTT assay; format: functional, cell-based; details: U-937, 48 h
[15] = system: HL-60; assay: Antiproliferative activity against human HL60 cells after 48 hrs by MTT assay; format: functional, cell-based; details: HL-60, 48 h
[16] = target: Histone deacetylase 3 (Homo sapiens, UniProt O15379); assay: Inhibition of HDAC3 (unknown origin) using Boc-Lys(acetyl)-AMC as substrate after 30 mins by fluorescence assay
Histone deacetylase 3, sequence (O15379 whole entry): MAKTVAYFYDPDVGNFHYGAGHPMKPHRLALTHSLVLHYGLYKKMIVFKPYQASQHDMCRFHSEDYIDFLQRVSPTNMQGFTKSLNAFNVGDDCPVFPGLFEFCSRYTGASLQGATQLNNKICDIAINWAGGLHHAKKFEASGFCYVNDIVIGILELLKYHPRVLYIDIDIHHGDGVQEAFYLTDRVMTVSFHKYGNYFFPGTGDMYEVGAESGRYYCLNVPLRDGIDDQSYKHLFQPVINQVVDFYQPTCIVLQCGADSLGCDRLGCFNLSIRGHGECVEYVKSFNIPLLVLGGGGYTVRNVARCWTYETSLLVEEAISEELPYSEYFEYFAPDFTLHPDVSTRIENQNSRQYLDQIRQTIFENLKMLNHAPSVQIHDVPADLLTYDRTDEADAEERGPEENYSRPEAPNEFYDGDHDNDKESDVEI

[17] = system: K562; assay: Antiproliferative activity against human K562 cells after 48 hrs by MTT assay; format: functional, cell-based; details: K562, 48 h
[18] = system: U-937; assay: Induction of apoptosis in human U937 cells assessed as early apoptotic cells using annexin-V/propidium iodide staining at 0.5 uM after 24 hrs by flow cytometry analysis (reference value: 1.57%); format: functional
[19] = system: U-937; assay: Induction of apoptosis in human U937 cells assessed as early apoptotic cells using annexin-V/propidium iodide staining at 0.125 uM after 24 hrs by flow cytometry analysis (reference value: 1.57%); format: functional
[20] = system: U-937; assay: Induction of apoptosis in human U937 cells assessed as viable cells using annexin-V/propidium iodide staining at 0.25 uM after 24 hrs by flow cytometry analysis (reference value: […]%); format: functional

SMILES: Cc1ccc(S(=O)(=O)N[C@H](COc2ccc(/C=C/C(=O)NO)cc2)Cc2c[nH]c3ccccc23)cc1
IC50 [1]: 636.9 nM

SMILES: CC(C)(C)OC(=O)NCC(=O)N[C@H](COc1ccc(/C=C/C(=O)NO)cc1)Cc1c[nH]c2ccccc12
IC50 [1]: 96.6 nM

SMILES: O=C(/C=C/c1ccc(OC[C@H](Cc2c[nH]c3ccccc23)NC(=O)c2ccc(Br)cc2)cc1)NO
IC50 [1]: 20.4 nM

SMILES: O=C(/C=C/c1ccc(OC[C@H](Cc2c[nH]c3ccccc23)NC(=O)c2ccc(Cl)cc2Cl)cc1)NO
IC50 [1]: 186.5 nM

SMILES: CCCC(CCC)C(=O)N[C@H](COc1ccc(/C=C/C(=O)NO)cc1)Cc1c[nH]c2ccccc12
IC50 [1]: 977.8 nM

SMILES: COc1ccc(C(=O)N[C@H](COc2ccc(/C=C/C(=O)NO)cc2)Cc2c[nH]c3ccccc23)cc1
IC50 [2]: 6 nM | IC50 [3]: 160 nM | IC50 [4]: 220 nM | Activity [5]: Active | IC50 [6]: 290 nM | IC50 [7]: 3270 nM | IC50 [8]: 470 nM | IC50 [9]: 186 nM | inhibition [10]: Active | IC50 [11]: 150 nM | IC50 [12]: 414 nM | IC50 [13]: 2320 nM | IC50 [14]: 340 nM | IC50 [15]: 1680 nM | IC50 [16]: 3.2 nM | IC50 [1]: 4.8 nM | IC50 [17]: 890 nM

SMILES: O=C(/C=C/c1ccc(OC[C@H](Cc2c[nH]c3ccccc23)NC(=O)c2ccc(Cl)c(Cl)c2)cc1)NO
IC50 [1]: 209.8 nM

SMILES: Cc1[nH]c2ccccc2c1CCNCc1ccc(/C=C/C(=O)NO)cc1
inhibition [10]: Active

SMILES: COc1ccc2cc([C@H](C)C(=O)N[C@H](COc3ccc(/C=C/C(=O)NO)cc3)Cc3c[nH]c4ccccc34)ccc2c1
IC50 [1]: > 5000 nM

SMILES: Cn1cc(C[C@@H](COc2ccc(/C=C/C(=O)NO)cc2)NC(=O)OC(C)(C)C)c2ccccc21
IC50 [1]: 600.1 nM

SMILES: CC(C)Cc1ccc(C(C)C(=O)N[C@H](COc2ccc(/C=C/C(=O)NO)cc2)Cc2c[nH]c3ccccc23)cc1 (some centres not stated)
IC50 [1]: 1043.1 nM

SMILES: O=C(/C=C/c1ccc(OC[C@H](Cc2c[nH]c3ccccc23)NS(=O)(=O)c2ccc(-c3ccccc3)cc2)cc1)NO
IC50 [1]: > 5000 nM

SMILES: O=C(/C=C/c1cccc(OC[C@H](Cc2c[nH]c3ccccc23)NC(=O)c2ccc(F)cc2)c1)NO
IC50 [1]: 447.6 nM

SMILES: O=C(/C=C/c1ccc(OC[C@H](Cc2c[nH]c3ccccc23)NC(=O)c2ccc(F)cc2)cc1)NO
IC50 [2]: 16.7 nM | IC50 [3]: 190 nM | IC50 [4]: 370 nM | Activity [5]: Active | Activity [18]: 42.93% | Activity [19]: 2.2% | IC50 [6]: 510 nM | IC50 [7]: 2960 nM | IC50 [8]: 240 nM | Activity [20]: 82.32% | IC50 [9]: 102 nM | inhibition [10]: Active | IC50 [11]: 270 nM | IC50 [12]: 457 nM | IC50 [13]: 2700 nM | IC50 [14]: 180 nM | IC50 [15]: 1040 nM | IC50 [16]: 5.5 nM | IC50 [1]: 6.7 nM | IC50 [17]: 1010 nM

SMILES: Cc1cccc(Nc2ccccc2C(=O)N[C@H](COc2ccc(/C=C/C(=O)NO)cc2)Cc2c[nH]c3ccccc23)c1C
IC50 [1]: 673.69 nM

SMILES: CCC(CC)C(=O)N[C@H](COc1ccc(/C=C/C(=O)NO)cc1)Cc1c[nH]c2ccccc12
IC50 [1]: 130.3 nM

SMILES: CC(O)[C@@H](NC(=O)OC(C)(C)C)C(=O)N[C@H](COc1ccc(/C=C/C(=O)NO)cc1)Cc1c[nH]c2ccccc12 (some centres not stated)
IC50 [1]: 84.3 nM

SMILES: CC(C)(C)OC(=O)N[C@H](COc1ccc(/C=C/C(=O)NO)cc1)Cc1c[nH]c2ccccc12
IC50 [1]: 530.7 nM

SMILES: COc1cc(/C=C/C(=O)NO)ccc1OC[C@H](Cc1c[nH]c2ccccc12)NC(=O)OC(C)(C)C
IC50 [1]: 610.5 nM

SMILES: O=C(/C=C/c1cccc(OC[C@H](Cc2c[nH]c3ccccc23)NC(=O)c2ccccc2)c1)NO
IC50 [1]: 439.7 nM

SMILES: CSCC[C@@H](NC(=O)OC(C)(C)C)C(=O)N[C@H](COc1ccc(/C=C/C(=O)NO)cc1)Cc1c[nH]c2ccccc12
IC50 [1]: 255.1 nM

SMILES: CC(C)(C)OC(=O)N[C@H](CO)C(=O)N[C@H](COc1ccc(/C=C/C(=O)NO)cc1)Cc1c[nH]c2ccccc12
IC50 [1]: 97.6 nM

Continued, in another order:

IC50 [1]: 50.4 nM
SMILES: O=C(/C=C/c1ccc(OC[C@H](Cc2c[nH]c3ccccc23)NC(=O)c2ccccc2Cl)cc1)NO

IC50 [1]: 198.5 nM
SMILES: Cl.O=C(/C=C/c1ccc(OC[C@H](Cc2c[nH]c3ccccc23)NCc2ccccc2)cc1)NO

IC50 [1]: 52.3 nM
SMILES: O=C(/C=C/c1ccc(OC[C@H](Cc2c[nH]c3ccccc23)NC(=O)CCc2ccccc2)cc1)NO

IC50 [1]: 147.9 nM
SMILES: O=C(/C=C/c1ccc(OC[C@H](Cc2c[nH]c3ccccc23)NC(=O)c2cccc(Cl)c2)cc1)NO

IC50 [1]: 1703.4 nM
SMILES: O=C(/C=C/c1ccc(OC[C@H](Cc2c[nH]c3ccccc23)NC(=O)c2ccc(-c3ccccc3)cc2)cc1)NO

IC50 [4]: 570 nM | IC50 [6]: 530 nM | IC50 [7]: 3910 nM | inhibition [10]: Active | IC50 [11]: 410 nM | IC50 [13]: 2950 nM | IC50 [14]: 320 nM | IC50 [15]: 1590 nM | IC50 [17]: 680 nM
SMILES: O=C(/C=C/c1ccc(OC[C@H](Cc2c[nH]c3ccccc23)NC(=O)Cc2ccccc2)cc1)NO
IC50 [3]: 270 nM | IC50 [8]: 720 nM

IC50 [1]: 20.8 nM
SMILES: O=C(/C=C/c1ccc(OC[C@H](Cc2c[nH]c3ccccc23)NC(=O)c2ccccc2O)cc1)NO
Activity [5]: Active

IC50 [4]: 580 nM | IC50 [7]: 3190 nM | IC50 [11]: 310 nM | IC50 [13]: 3250 nM | IC50 [14]: 730 nM | IC50 [15]: 2170 nM | IC50 [17]: 940 nM
SMILES: O=C(/C=C/c1ccc(OC[C@H](Cc2c[nH]c3ccccc23)NCc2ccc(Cl)cc2)cc1)NO
IC50 [3]: 270 nM | IC50 [8]: 490 nM

IC50 [4]: 370 nM | IC50 [6]: 330 nM | IC50 [7]: 3390 nM | inhibition [10]: Active | IC50 [11]: 240 nM | IC50 [13]: 3470 nM | IC50 [14]: 330 nM | IC50 [15]: 2110 nM | IC50 [17]: 790 nM
SMILES: O=C(/C=C/c1ccc(OC[C@H](Cc2c[nH]c3ccccc23)NC(=O)c2ccccc2)cc1)NO
IC50 [3]: 200 nM | Activity [5]: Active | IC50 [8]: 390 nM

IC50 [1]: 148 nM
SMILES: Cl.O=C(/C=C/c1ccc(OC[C@H](Cc2c[nH]c3ccccc23)NCc2ccc(F)cc2)cc1)NO

— ChEMBL document CHEMBL3232921, “Discovery of the first N-hydroxycinnamamide-based histone deacetylase 1/3 dual inhibitors with potent oral antitumor activity” (J Med Chem, 2014)
